# Bioassay records: PubChem, several laboratories
# NRP1-CendR mod: NRP-1/CendR interaction modulation. AID 602438. hit rate 0.85% among 360,000. FAM-RPARPAR peptide binding to NRP-1, fluorescence polarization. inhibition, % at 25 µM. O14786;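 active = inhibition or corrected inhibition above about 18%, plus a signal ratio from 0.5 to 1.5, limit read from the data, passing the limit was not always enough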
# PfM18AAP inh: PfM18AAP enzyme inhibition; inhibition, % at 7.35 µM; hit rate 1.2% among 290,000; recombinant PfM18AAP, H-Glu-NHMec fluorogenic cleavage; AID 1822;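 active = inhibition above the campaign mean inhibition over all tested compounds plus 3 SD, cut at about 28% in these data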;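 note: 0% = plate median of test compound wells and 100% = 2 mM ZnCl2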
# Hep lipid drop: hepatic lipid droplet formation modulation | hit rate 0.4% among 240,000 | AID 1656 | inhibition, % at 6.5 µM | AML12 mouse hepatocytes, oleate lipid droplets, BODIPY imaging;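 active = lipid droplet intensity inhibited by at least 50%, with more than 500 cells counted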
#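 material = mouse AML12 hepatocyte cell line, fixed after treatment | also added = 100 µM oleic acid challenge | doses = compound at 6.5 µM only | schedule = overnight exposure | technique = Image-based BODIPY and DAPI two-channel analysis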
# m5-HT2A agonist: mouse HTR2A agonism via beta-arrestin recruitment. CHO-K1 mHTR2A beta-arrestin complementation, luminescence; percent of 30 µM serotonin response. P35363. AID 624169. activation, % at 7.6 µM. hit rate 0.66% among 360,000;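 active = activation above a run cutoff, the mean activation of all tested compounds plus 3 SD, cut at about 14% in these data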;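 note: 0% = plate median of compound wells and 100% = 30 µM serotonin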
# sPLA2-III inh: Blocks human group III sPLA2 activity | Q9NZ20 | inhibition, % at 12.2 µM | hit rate 0.56% among 370,000 | QFRET BODIPY PC-A2 liposome hydrolysis, fluorescence;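 active = inhibition above mean plus 3 SD of compounds lying within the high and low control bounds, cut at about 19% in these data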;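 note: 0% = median of test compound wells and 100% = no enzyme DMSO wells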
# Arrestin-AP2 inh: inhibitors of human beta-arrestin and AP2 interaction; FITC-arrestin peptide / GST-AP2 beads, flow cytometry; AP2 beta2 appendage carries R879A mutation; inhibition, % at 10 µM; hit rate 0.31% among 340,000;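 active = inhibition above a set limit, near 3 SD of compounds lacking own fluorescence, cut at about 54% in these data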;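 note: plate controls were DMSO wells for no effect and 5 µM unlabelled arrestin peptide for full effect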
#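 system = GST-tagged AP2 beta2-adaptin appendage (R879A) on 4 µm glutathione beads | reagent = FITC-labelled arrestin peptide probe, 50 nM final | schedule = compound with beads 12 min RT, then probe 1 h RT | signal = HyperCyt-sampled flow cytometry, FL1 channel, ex 488/em 535 nm | read-out = percent response from loss of bead-bound FITC fluorescence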
# hGIII sPLA2 conf: human GIII-sPLA2 inhibition, confirmation; shares compounds with sPLA2-III inh; recombinant hGIII-sPLA2, BODIPY PC-A2 QFRET fluorescence; inhibition, % at 12.2 µM; hit rate 34% among 2,000;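 active = mean inhibition across triplicates above the hit cutoff set in the earlier primary screen, cut at about 19% in these data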;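 note: 0% = enzyme with DMSO and 100% = DMSO wells lacking enzyme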
# BODIPY interf: optically interferes with 535nm fluorescence in sPLA2 counter-screen; shares compounds with sPLA2-III inh; BODIPY FL product fluorescence interference, QFRET; inhibition, % at 12.2 µM; hit rate 8.5% among 2,000; AID 743282;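 active = average inhibition above the solvent-only control mean plus 3 SD, cut at about 6% in these data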;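 note: 0% = DMSO with substrate plus product and 100% = DMSO with substrate alone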
# 535nm interf DR: interferes with 535nm fluorescence in dose response counter-screen; BODIPY FL product fluorescence interference, cell-free; AID 743455; 240 tested, under 10 active; IC50, µM; shares compounds with sPLA2-III inh;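 active = IC50 at or below 10 µM; inactive = IC50 above 10 µM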
# Starred values were filed as active, the others as inactive; . = no result shown. This is a sample that favours compounds with a hit; in the whole collection about 3.3% have one here.
SMILES,NRP1-CendR mod,PfM18AAP inh,Hep lipid drop,m5-HT2A agonist,sPLA2-III inh,Arrestin-AP2 inh,hGIII sPLA2 conf,BODIPY interf,others
Clc1cccc(Cl)c1CSc1nnc2ccccn12,1.7,-9.0,-3.6,-1.0,19.2*,-13.4,0.7,-1.1,
CC1CCCN(S(=O)(=O)c2cccc(C(=O)NCCCN3CCCC3=O)c2)C1 (configuration not stated),11.2,.,.,-1.2,19.9*,.,9.4,-3.1,
CC(C)c1nc2c(c(=O)c3ccccc3n2C)c(=O)n1-c1ccc(F)cc1,-1.7,-3.4,-1.8,0.2,23.8*,-3.0,1.2,-15.6,
CC(C)[C@@H](C)/C=C/[C@@H](C)[C@H]1CC[C@@H]2[C@]1(C)CCC1[C@]23C=C[C@]2(C[C@@H](O)CC[C@]12C)N(c1ccc(F)cn1)O3 (some centres not stated),.,.,.,.,-7.6,.,.,.,
COc1cc(C)c(COc2ncnc3ccccc23)cc1OC,5.8,-2.4,-8.8,-3.1,-0.7,14.1,.,.,
CC(=O)N1CCc2cc(S(=O)(=O)CCC(=O)N3CCN(c4cc(C)ccc4C)CC3)ccc21,8.1,-3.0,-21.1,-5.9,-1.6,16.0,.,.,
CCOC(=O)C1C(c2ccc(C)o2)NC(=O)NC1(O)C(F)(F)F (configuration not stated),0.5,-0.9,.,3.9,19.6*,8.8,0.4,-4.2,
COc1cc([N+](=O)[O-])c(C(=O)N2CCOCC2)c([N+](=O)[O-])c1,8.0,-1.7,-4.2,1.6,20.4*,0.4,5.1,-0.2,
Cn1c(=O)n(Cc2ccccc2Cl)c2ccccc21,-9.2,-2.0,5.0,6.3,-5.6,44.1,.,.,
Cc1cc(S(=O)(=O)N(Cc2ccccc2Cl)c2ccc3c(c2)CCC3)ccc1-n1cnnn1,6.0,-0.3,-73.4,1.6,19.7*,-1.4,-13.3,-18.6,
COc1cccc(C(=O)NCCCNC(=O)c2ccco2)c1,3.1,-1.8,-16.7,4.8,21.5*,-2.4,0.7,-7.8,
CCCCNC(=O)CCn1c(=O)c2ccccc2n(CC(=O)NCCc2ccc(OC)c(OC)c2)c1=O,15.7,0.8,12.5,4.5,21.5*,-3.7,-7.0,-14.9,
O=S(=O)(c1ccc(NC(=S)NN=Cc2ccccc2O)cc1)N1CCCCC1,-11.5,.,.,4.1,26.0*,49.9,33.3*,9.8*,
O=C(COC(=O)c1ccc(F)cc1F)Nc1ccc2c(c1)OCO2,4.2,.,.,-1.0,11.8,.,.,.,
Cn1c(=O)c(=O)n(C)c2cc(N3CCCCC3)c(NS(=O)(=O)c3ccc([N+](=O)[O-])cc3)cc21,9.7,19.2,4.4,-2.7,20.7*,5.2,12.3,-3.0,
Cc1ccccc1OCCCN1C(=O)C(=O)c2cccc(C)c21,-1.2,2.7,1.9,-5.0,28.4*,1.2,37.9*,-1.8,535nm interf DR=>122
O=C(Nc1nc(-c2ccccn2)cs1)c1ncc(Cl)c(Cl)c1Cl,-8.6,1.5,.,3.5,26.8*,8.7,21.2*,0.6,
O=C(NNC(=S)NC(=O)c1ccccc1[N+](=O)[O-])c1ccccc1Cl,6.4,15.5,19.9,0.2,36.0*,22.9,31.0*,-1.1,535nm interf DR=>122
COc1ccc(/C(C)=N/Nc2nncc3ccccc23)cc1,-7.8,-0.9,-0.9,0.6,10.9,15.1,.,.,
CCOC(=O)c1ccc(N2CCN(c3ccccc3F)CC2)c(NC(=O)Nc2cccc(OC)c2)c1,-1.6,-8.4,56.9*,2.6,21.4*,33.9,-9.8,-16.3,
COC(=O)[C@]12C[C@H](CC(=O)NCCC(C)C)C(=O)N(Cc3ccco3)C1=C[C@H](C1CCCC1)O[C@@H]2C,.,.,.,.,-12.4,.,.,.,
CCOC(=O)[C@@]12CCCC=C1N(CCc1ccc(Cl)cc1)C(=O)[C@H]2CC(=O)N1CCOCC1,.,.,.,.,7.4,.,.,.,
CC(C)c1cc(C(=O)NCc2ccc(F)cc2)c(N)s1,-12.4,.,.,-1.8,21.2*,.,23.7*,1.8,
O=C(O)c1ccccc1C(=O)Nc1ccc(S(=O)(=O)NC2CCCCC2)cc1,10.1,-3.1,.,0.4,20.3*,8.2,3.3,-2.8,
Cc1nnc(SCC(=O)Nc2cccc(S(N)(=O)=O)c2)n1-c1ccccc1,8.5,-0.9,-8.1,6.1,15.4,4.2,.,.,
SMILES,NRP1-CendR mod,PfM18AAP inh,Hep lipid drop,m5-HT2A agonist,sPLA2-III inh,Arrestin-AP2 inh,hGIII sPLA2 conf,BODIPY interf,others
CC1=C(C(=O)OC2CCCCC2)C(c2ccc(F)cc2)NC(=O)N1 (configuration not stated),-2.5,0.1,-4.1,-3.0,-0.4,-4.6,.,.,
NC(Cc1ccc(C(F)(F)F)cc1)c1csc(Nc2nncc3ccccc23)n1 (configuration not stated),-17.0,.,.,8.3,20.9*,.,1.8,-3.2,
NS(=O)(=O)c1ccc(NC(=S)N2CCN(c3ccccc3Cl)CC2)cc1,-6.0,5.6,8.6,-5.0,7.6,-5.5,.,.,
O=C(CSc1nnc(-c2ccccc2)n1-c1ccc(Cl)cc1)NNC(=S)Nc1ccccc1,6.0,-2.7,2.0,-0.4,26.2*,13.0,38.5*,-6.9,535nm interf DR=>122
COc1ccc(C(C)=O)cc1Cn1c(C)c(C(=O)NCc2ccc(C(F)(F)F)cc2)sc1=O,-23.1,.,.,-5.7,-18.8,.,.,.,
CC(C#N)(NC(=O)CN1CCN(S(=O)(=O)c2cccc(F)c2)CC1)C1CC1 (configuration not stated),-0.8,.,.,1.1,1.8,.,.,.,
CCCCNC(=O)Oc1cc(CCl)on1,.,0.1,0.3,.,.,.,.,.,
CC1(O)C(=O)C2(C)C=CC1C1C(=O)N(c3ccccc3)C(=O)C12 (configuration not stated),.,.,.,.,6.9,.,.,.,
COC(=O)[C@]12CCCCC=C1N(Cc1ccc(OC)cc1)C(=O)[C@@H]2CC(=O)NCc1ccc(OC)c(OC)c1,.,.,.,.,-13.6,.,.,.,
CN1CCN(C(=O)/C=C\c2ccc(Cl)cc2)CC1,-11.6,-65.9,-22.5,-0.2,-1.9,-9.1,.,.,
Cc1ccc(Cn2c([N+](=O)[O-])cnc2C)cc1,-2.6,-4.6,-31.8,-1.8,21.9*,10.0,8.5,-0.2,
CNC(=S)/N=C(\Nc1ccc(C)cc1)c1ccccc1,0.0,30.3*,-7.6,-0.7,20.8*,-4.8,19.0,-7.1,
CC(C)(C)c1cccc(N/C(=C\C(=O)c2ccccc2)c2ccccc2)c1,.,.,.,.,-0.2,.,.,.,
COc1ccc(S(=O)(=O)c2ccc(O)cc2)cc1,0.6,9.6,.,-5.1,-11.6,-14.2,.,.,
CC1CN(CC(=O)Nc2nc3ccccc3s2)CC(C)O1 (configuration not stated),-4.3,-1.9,2.2,3.5,-3.0,-11.2,.,.,
COc1cc2cc(NC(C)=O)cc(NCc3ccccc3)c2cc1OC,-7.1,15.7,.,1.7,20.8*,13.6,18.7,-2.5,
